In ChEMBL document CHEMBL4145483, “Quinoxaline derivatives as new inhibitors of coxsackievirus B5” (Eur J Med Chem, 2018):
The source made the active and inactive calls. No cut-off for these calls is given here.

Key:
[1] = system: Mammalian orthoreovirus 1; test: Antiviral activity against Reovirus 1 3651 ATCC VR-214 infected in golden hamster BHK21 cells assessed as protection against virus-induced cytopathic effect after 3 to 4 days by MTT assay; format: functional, organism-based; settings: Mammalian orthoreovirus 1, 3651 ATCC VR-214, BHK-21
How it was run: (§1)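 Cytopathic-effect protection assay. MDBK (BVDV) or BHK (Reo-1) cells are infected in the presence of serial compound dilutions. After 3 or 4 days at 37 °C, viability is read by MTT. EC50 is the concentration giving 50% protection from virus-induced cytopathogenicity, derived by linear regression.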

Yellow fever virus = test: Antiviral activity against Yellow fever virus 17D infected in golden hamster BHK21 cells assessed as protection against virus-induced cytopathic effect after 3 to 4 days by MTT assay; format: functional, organism-based; settings: BHK-21
Coxsackievirus B5 [2] = test: Antiviral activity against Coxsackievirus B5 Ohio-1 ATCC VR 29 infected in African green monkey Vero 76 cells after 3 days by plaque reduction assay; format: functional, organism-based; settings: Enterovirus B, Ohio-1 ATCC VR 29, Vero 76, 72 h
How it was run: (§2)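 Plaque reduction in Vero-76 monolayers, with cytotoxicity measured in parallel on the same plate. EC50 is the concentration reducing plaque number by 50%, derived by linear regression. CC50 is the concentration reducing viability of mock-infected Vero-76 cells by 50%, by MTT. Selectivity index is CC50/EC50.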

Human alphaherpesvirus 1 = test: Antiviral activity against HSV1 KOS ATCC VR 1493 infected in African green monkey Vero 76 cells after 3 days by plaque reduction assay; format: functional, organism-based; settings: Human alphaherpesvirus 1, KOS ATCC VR1493, Vero 76, 72 h; how it was run: as §2
[3] = system: Human immunodeficiency virus 1; test: Antiviral activity against HIV1 3B infected in human MT4 cells assessed as protection against virus-induced cytopathic effect after 3 to 4 days by MTT assay; format: functional, organism-based; settings: Human immunodeficiency virus 1, 3B
How it was run: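 MT-4 cells in exponential growth are acutely infected with HIV-1 at m.o.i. 0.01 and exposed to serial compound dilutions. Viability is read by MTT after 3–4 days at 37 °C. EC50 is the concentration giving 50% protection from virus-induced cytopathogenicity, and CC50 is taken from mock-infected MT-4 cells. Both are fitted by linear regression, and the selectivity index is CC50/EC50.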

Vaccinia virus = test: Antiviral activity against Vaccinia virus Lister ATCC VR 1549 infected in African green monkey Vero 76 cells after 3 days by plaque reduction assay; format: functional, organism-based; settings: Orthopoxvirus vaccinia, ATCC VR 1549, Vero 76, 72 h
[4] = Cytotoxicity against MDBK cells assessed as reduction in cell viability after 48 to 96 hrs by MTT assay; format: cell-based, Bos taurus; settings: cattle
How it was run: (§3)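 Cells are grown in medium with serum: MT-4 at 4×10^5 cells/ml in RPMI-1640 with 10% FBS; MDBK at 6×10^5 in MEM-E with 10% horse serum; BHK at 1×10^6 in MEM-E with 10% FBS; Vero-76 at 4×10^5 in D-MEM with 10% FBS. Serial dilutions are added at 37 °C, 5% CO2, and viability is read by MTT after 48–96 h. CC50 comes from linear regression. For MDBK, selectivity index is CC50/BVDV EC50.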

[5] = system: Bovine viral diarrhea virus 1; test: Antiviral activity against BVDV NADL ATCC VR-534 infected in MDBK cells assessed as protection against virus-induced cytopathic effect after 3 to 4 days by MTT assay; format: functional, organism-based, Bovine viral diarrhea virus 1-NADL; settings: Bovine viral diarrhea virus isolates and strains, ATCC VR-534, MDBK; how it was run: as §1
Human orthopneumovirus = test: Antiviral activity against Human respiratory syncytial virus A2 ATCC VR 1540 infected in African green monkey Vero 76 cells after 5 days by plaque reduction assay; format: functional, organism-based; settings: ATCC VR 1540, Vero 76, 120 h; how it was run: as §2
[6] = Cytotoxicity against African green monkey Vero 76 cells assessed as reduction in cell viability after 48 to 96 hrs by MTT assay; format: cell-based; settings: chlorocebus sabaeus; how it was run: as §3
[7] = system: Human poliovirus 1 strain Sabin; test: Antiviral activity against Poliovirus 1 Sabin ATCC VR 1562 infected in African green monkey Vero 76 cells after 2 days by plaque reduction assay; format: functional, organism-based; settings: Enterovirus C, ATCC VR 1562, Vero 76, 48 h
[8] = system: Vesicular stomatitis Indiana virus; test: Antiviral activity against Vesicular stomatitis virus Indiana ATCC VR 1540 infected in African green monkey Vero 76 cells after 3 days by plaque reduction assay; format: functional, organism-based; settings: ATCC VR 1540, Vero 76, 72 h
[9] = Cytotoxicity against human MT4 cells assessed as reduction in cell viability after 48 to 96 hrs by MTT assay; format: cell-based; how it was run: as §3
[10] = Cytotoxicity against golden hamster BHK21 cells assessed as reduction in cell viability after 48 to 96 hrs by MTT assay; format: cell-based, Mesocricetus auratus, BHK-21; how it was run: as §3
[11] = Selectivity index, ratio of CC50 for African green monkey Vero 76 cells to EC50 for Coxsackievirus B5 Ohio-1 ATCC VR-29; format: toxicity; settings: read-out: Ratio CC50/EC50; how it was run: as §2
Coxsackievirus B5 [12] = test: Antiviral activity against Coxsackievirus B5 Ohio-1 ATCC VR 29 infected in African green monkey Vero 76 cells assessed as reduction in viral replication at 1 uM measured up to 2 hrs post infection by plaque assay; format: functional, organism-based
How it was run: (§4)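 Time of addition. Confluent Vero-76 monolayers are infected with CV-B5 at m.o.i. 0.3. Compound at 1 μM is given at −2 to 0 h then removed, at 0 h then removed or kept, or at 2, 4, 6, 8 or 12 h post infection. After 3 days, monolayers are collected and titred by plaque assay, in two independent experiments each done in duplicate.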

Coxsackievirus B5 [13] = test: Antiviral activity against Coxsackievirus B5 Ohio-1 ATCC VR 29 infected in African green monkey Vero 76 cells assessed as reduction in viral titre incubated for 60 mins at 4 degC measured after 24 hrs by plaque assay; format: functional, organism-based
How it was run: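 Adsorption assay. Vero-76 cells are infected with CV-B5 (m.o.i. 0.1) with or without compound for 60 min at 4 °C. Unbound virus is removed, cells are washed twice with PBS and overlaid with MEM containing 1% methylcellulose. Plaques are counted after 24 h at 37 °C.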

Coxsackievirus B5 [14] = test: Antiviral activity against Coxsackievirus B5 Ohio-1 ATCC VR 29 infected in African green monkey Vero 76 cells assessed as reduction in viral titre at 1 uM preincubated for 2 hrs followed by viral infection and subsequent compound washout at 2 hrs post infection by plaque assay; format: functional, organism-based; how it was run: as §4
Coxsackievirus B5 [15] = test: Antiviral activity against Coxsackievirus B5 Ohio-1 ATCC VR 29 infected in African green monkey Vero 76 cells assessed as reduction in viral infectivity at 4 to 20 uM after 1 hr by plaque assay; format: functional, organism-based
How it was run: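 Virucidal test. A CV-B5 suspension (5×10^5 PFU/ml) is incubated with 4 or 20 μM compound, or without, for 1 h at 37 °C. Residual infectivity is then measured by plaque assay on Vero-76 cells.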

Coxsackievirus B5 [16] = test: Antiviral activity against Coxsackievirus B5 Ohio-1 ATCC VR 29 infected in African green monkey Vero 76 cells assessed as reduction in viral replication at 1 uM measured at 4 to 12 hrs post infection by plaque assay; format: functional, organism-based; how it was run: as §4
Coxsackievirus B5 [17] = test: Antiviral activity against Coxsackievirus B5 Ohio-1 ATCC VR 29 infected in African green monkey Vero 76 cells assessed as reduction in viral titre at 1 uM treated simultaneously with viral infection and subsequent compound washout after 2 hrs by plaque assay; format: functional, organism-based; how it was run: as §4
Coxsackievirus B5 [18] = test: Antiviral activity against Coxsackievirus B5 Ohio-1 ATCC VR 29 infected in African green monkey Vero 76 cells assessed as reduction in viral yield after 72 hrs by plaque reduction assay; format: functional, organism-based
Coxsackievirus B5 [19] = test: Antiviral activity against Coxsackievirus B5 Ohio-1 ATCC VR 29 infected in African green monkey Vero 76 cells assessed as reduction in viral titre at 1 uM treated simultaneously with viral infection by plaque assay; format: functional, organism-based; how it was run: as §4

Row | Compound | EC50 [1] [µM] | EC50 (Yellow fever virus) [µM] | EC50 (Coxsackievirus B5 [2]) [µM] | EC50 (Human alphaherpesvirus 1) [µM] | EC50 [3] [µM] | EC50 (Vaccinia virus) [µM] | CC50 [4] [µM] | EC50 [5] [µM] | EC50 (Human orthopneumovirus) [µM] | CC50 [6] [µM] | EC50 [7] [µM] | EC50 [8] [µM] | CC50 [9] [µM] | CC50 [10] [µM] | selectivity ratio [11] | also measured
1 | CCOC(=O)CC[C@H](NC(=O)c1ccccc1SCc1ccc2nc(OC)c(OC)nc2c1)C(=O)OCC | > 100 | > 100 | > 100 | > 100 | > 60 | > 100 | > 100 | > 100 | > 100 | > 100 | > 100 | > 100 | 60 | > 100 | – | –
2 | COc1nc2ccc(CSc3ccc(C(=O)O)cn3)cc2nc1OC | > 100 | > 100 | 3.8 | > 90 | > 100 | > 90 | > 100 | > 100 | > 90 | 90 | > 90 | > 90 | > 100 | > 100 | 23 | –
3 | COc1nc2ccc(CSc3ccc(C(=O)O)cc3)cc2nc1OC | > 65 | > 65 | 0.06 | > 65 | > 68 | > 65 | > 100 | > 100 | > 65 | 65 | > 65 | > 65 | 68 | 65 | 1080 | –
4 | CCOC(=O)c1ccc(SCc2ccc3nc(OC)c(OC)nc3c2)nc1 | > 100 | > 100 | 0.3 | > 100 | > 100 | > 100 | > 100 | > 100 | > 100 | > 100 | > 100 | > 100 | > 100 | > 100 | > 333 | –
5 | COc1nc2ccc(CSc3ccccn3)cc2nc1OC | > 100 | > 100 | > 100 | > 100 | > 28 | > 100 | > 100 | > 100 | > 100 | > 100 | > 100 | > 100 | 28 | > 100 | – | –
6 | COc1nc2ccc(CSc3ccc(Cl)c(Cl)c3)cc2nc1OC | > 80 | > 80 | > 75 | > 75 | > 48 | > 75 | > 100 | > 100 | > 75 | 75 | > 75 | > 75 | 48 | 80 | – | –
7 | C[C@@]1(O)[C@H](O)[C@@H](CO)O[C@H]1n1cnc2c(=O)[nH]c(N)nc21 [2'-B-METHYL-GUANOSINE] | 1.9 | 1.9 | – | – | – | – | > 100 | 1.1 | – | – | – | – | – | > 100 | – | –
8 | CCOC(=O)c1ccc(SCc2ccc3nc(OC)c(OC)nc3c2)cc1 | > 100 | > 100 | 0.09 | > 100 | > 100 | > 100 | > 100 | > 100 | > 100 | > 100 | > 100 | > 100 | > 100 | > 100 | > 1110 | Activity (Coxsackievirus B5 [12]): Active; Activity (Coxsackievirus B5 [13]): inactive; Activity (Coxsackievirus B5 [14]): inactive; Activity (Coxsackievirus B5 [15]): inactive; Activity (Coxsackievirus B5 [16]): inactive; Activity (Coxsackievirus B5 [17]): inactive; Activity (Coxsackievirus B5 [18]): Dose-dependent effect; Activity (Coxsackievirus B5 [19]): Active
9 | Cc1cc(CCCOc2c(C)cc(-c3noc(C(F)(F)F)n3)cc2C)on1 [PLECONARIL] | – | – | 0.005 | – | – | – | – | – | – | > 100 | – | – | – | – | – | –
